From ChEMBL document CHEMBL1145389, “Total synthesis and biological evaluation of C16 analogs of (-)-dictyostatin” (2007)

What was measured:
[1] = tested on: 1A9/ptx-10; assay: Growth inhibition of beta tubulin Phe270Val mutant expressing human 1A9/Ptx10 cells after 72 hrs; assay type: functional; details: 1A9/ptx-10, 72 h
Procedure, shortened: (§1)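 GI50 determined after 72 h continuous exposure to test agent in ovarian carcinoma 1A9 cells and in paclitaxel-resistant 1A9 clones carrying mutant β-tubulin (Ptx10, βPhe270→Val; Ptx22, βAla364→Thr).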

[2] = organism: Bos taurus; assay: Displacement of [3H]paclitaxel from bovine brain tubulin at 4 uM
Procedure, shortened: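 Competition at 37 °C: 4 µM test agent against 2 µM [³H]paclitaxel for binding to microtubules assembled from 2 µM bovine brain tubulin with 20 µM dideoxyGTP; reported as percent competition.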

[3] = tested on: 1A9/ptx-22; assay: Growth inhibition of beta tubulin A364T mutant expressing human 1A9/Ptx22 cells after 72 hrs; assay type: functional; details: 1A9/ptx-22, 72 h; procedure, shortened: as §1
[4] = tested on: 1A9; assay: Growth inhibition of human 1A9 cells after 72 hrs; assay type: functional; details: 1A9, 72 h; procedure, shortened: as §1
[5] = tested on: HeLa; assay: Increase in cellular tubulin polymer mass in HeLa cells assessed as minimum detectable effective concentration after 21 hrs; assay type: functional, Homo sapiens
Procedure, shortened: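 HeLa cells exposed continuously for 21 h; lowest concentration producing a detectable rise in cellular tubulin polymer mass recorded as MDEC.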

[6] = organism: Bos taurus; assay: Induction of bovine brain tubulin polymerization at 10 uM relative to paclitaxel

Activity [2] [%]	% tubulin polymerization [6] [%]	Structure (SMILES)	GI50 [1] [nM]	GI50 [3] [nM]	GI50 [4] [nM]	Activity [5] [nM]
11	1	C=C/C=C\[C@H](C)[C@@H]1OC(=O)/C=C\C=C\[C@@H](C)[C@@H](O)C[C@@H](O)/C=C\[C@H](C)[C@H](O)[C@@H](C)/C=C\CC[C@@H](O)[C@@H]1C	19300	4600	4260	> 5000
38	107	C=C/C=C\[C@H](C)[C@@H]1OC(=O)/C=C\C=C\[C@@H](C)[C@@H](O)C[C@H](O)/C=C\[C@H](C)[C@H](O)[C@@H](C)/C=C\CC[C@@H](O)[C@@H]1C	942	62	8.3	11
5	10	C=C/C=C\[C@H](C)[C@@H]1OC(=O)/C=C/C=C/[C@@H](C)[C@@H](O)C[C@H](O)/C=C\[C@H](C)[C@H](O)[C@@H](C)/C=C\CC[C@@H](O)[C@@H]1C	23700	847	210	647

Second part, the compound before the results:

Structure (SMILES)	Activity [2] [%]	% tubulin polymerization [6] [%]	GI50 [1] [nM]	GI50 [3] [nM]	GI50 [4] [nM]	Activity [5] [nM]
C=C/C=C\[C@H](C)[C@@H]1OC(=O)/C=C\C=C\[C@@H](C)[C@@H](O)C[C@H](O)/C=C\[C@H](C)[C@H](O)[C@@H](C)C[C@@H](C)CC[C@@H](O)[C@@H]1C [DICTYOSTATIN]	75		3.2	1.3	0.69	5.4
C=C/C=C\[C@H](C)[C@@H]1OC(=O)/C=C\C=C\[C@@H](C)[C@@H](O)C[C@H](O)/C=C\[C@H](C)[C@H](O)[C@@H](C)C[C@H](C)CC[C@@H](O)[C@@H]1C	11	9	862	543	61	1280
C=C/C=C\[C@H](C)[C@@H]1OC(=O)/C=C\C=C\[C@@H](C)[C@@H](O)C[C@H](O)/C=C\[C@H](C)[C@H](O)[C@@H](C)CCCC[C@@H](O)[C@@H]1C	48	91	470	5.6	0.41	25
C=C/C=C\[C@H](C)[C@H](O)[C@@H](C)[C@H]1CC[C@@H](C)C[C@H](C)[C@@H](O)[C@@H](C)/C=C\[C@@H](O)C[C@H](O)[C@H](C)/C=C/C=C\C(=O)O1	4	3	44200	53800	7800	> 5000
C=C/C=C\[C@H](C)[C@H](OC(N)=O)[C@@H](C)[C@H](O)[C@@H](C)C/C=C\[C@H](C)[C@@H](O)[C@@H](C)/C=C\[C@@H](O)C[C@@H]1OC(=O)[C@H](C)[C@@H](O)[C@H]1C	75		33	30	3.7	29
CC(=O)O[C@H]1C(=O)[C@@]2(C)[C@H]([C@H](OC(=O)c3ccccc3)[C@]3(O)C[C@H](OC(=O)[C@H](O)[C@@H](NC(=O)c4ccccc4)c4ccccc4)C(C)=C1C3(C)C)[C@]1(OC(C)=O)CO[C@@H]1C[C@@H]2O [PACLITAXEL]		100	64	51	0.71	5.2
C=C/C=C\[C@H](C)[C@H](OC(N)=O)[C@@H](C)[C@H](O)[C@@H](C)C/C(C)=C\[C@H](C)[C@@H](O)[C@@H](C)/C=C\[C@@H](O)C[C@@H]1OC(=O)[C@H](C)[C@@H](O)[C@H]1C [DISERMOLIDE]	76	148	6.2	7	1.7	65
C=C/C=C\[C@H](C)[C@H](O)[C@H](C)[C@@H]1CC/C=C\[C@H](C)[C@@H](O)[C@@H](C)/C=C\[C@H](O)C[C@H](O)[C@H](C)/C=C\C=C\C(=O)O1	7	6	32700	> 50000	> 50000	> 5000
